Tests used:
[1] = Inhibition of PDE4D7 S129D mutant (unknown origin) preincubated for 5 to 10 mins followed by substrate addition and measured for 10 mins by coupled enzyme based fluorescence analysis; parameters: species or system Homo sapiens
How it was run: (§1)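 Mutationally activated dimeric enzymes: PDE4D7-S129D (PDE4D*) and PDE4B1-S133D (PDE4B*). A real-time coupled enzyme assay measured inhibition instead of a fluorescein-labeled cAMP substrate, because the label prevents UCR2 closure. PDE4B* was used to assess subtype selectivity. The method otherwise followed earlier work.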

[2] = Selectivity index, ratio of IC50 for PDE4B1 S133D mutant (unknown origin) to IC50 for PDE4D7 S129D mutant (unknown origin)
How it was run: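 B/D ratio is the IC50 against PDE4B1-S133D (PDE4B*) divided by the IC50 against PDE4D7-S129D (PDE4D*). Both IC50s come from the real-time coupled enzyme assay on the mutationally activated dimeric enzymes.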

[3] = biological target: T1, 3',5'-cyclic-AMP phosphodiesterase 4B (Homo sapiens, UniProt Q07343, S133D); assay: Inhibition of PDE4B1 S133D mutant (unknown origin) preincubated for 5 to 10 mins followed by substrate addition and measured for 10 mins by coupled enzyme based fluorescence analysis; how it was run: as §1
[4] = biological target: T1, 3',5'-cyclic-AMP phosphodiesterase 4B; assay: Inhibition of human PDE4B1 S133D mutant by coupled enzyme based fluorescence analysis; how it was run: as §1
Homo sapiens = species on record: Homo sapiens; assay: Selectivity index, ratio of IC50 for human PDE4B1 S133D mutant to IC50 for human PDE4D7 S129D mutant
[5] = Inhibition of human PDE4D7 S129D mutant by coupled enzyme based fluorescence analysis

T1 sequence (Q07343 whole entry S133D): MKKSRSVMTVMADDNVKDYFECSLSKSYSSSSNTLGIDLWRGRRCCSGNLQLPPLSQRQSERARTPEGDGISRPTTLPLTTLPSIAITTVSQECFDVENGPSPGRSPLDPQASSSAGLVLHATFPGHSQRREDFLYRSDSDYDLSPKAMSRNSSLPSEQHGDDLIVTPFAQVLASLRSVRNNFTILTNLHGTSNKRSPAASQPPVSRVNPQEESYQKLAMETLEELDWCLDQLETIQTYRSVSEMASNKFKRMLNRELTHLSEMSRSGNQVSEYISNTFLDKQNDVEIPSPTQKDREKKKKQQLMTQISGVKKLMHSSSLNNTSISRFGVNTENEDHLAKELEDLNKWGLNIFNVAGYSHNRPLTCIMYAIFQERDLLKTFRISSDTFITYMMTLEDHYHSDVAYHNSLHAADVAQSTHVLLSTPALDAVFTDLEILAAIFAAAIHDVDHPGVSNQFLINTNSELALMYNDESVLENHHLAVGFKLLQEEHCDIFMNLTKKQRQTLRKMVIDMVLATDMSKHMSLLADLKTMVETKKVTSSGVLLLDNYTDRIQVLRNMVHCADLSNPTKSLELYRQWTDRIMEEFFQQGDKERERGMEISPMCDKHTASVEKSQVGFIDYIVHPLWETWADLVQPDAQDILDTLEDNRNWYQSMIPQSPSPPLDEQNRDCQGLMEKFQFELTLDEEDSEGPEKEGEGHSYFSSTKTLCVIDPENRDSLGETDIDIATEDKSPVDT

| SMILES | IC50 [1] [nM] | Ratio IC50 [2] | IC50 [3] [nM] | IC50 [4] [nM] | logIC50 [1] | Ratio IC50 (Homo sapiens) | IC50 [5] [nM] |
| --- | --- | --- | --- | --- | --- | --- | --- |
| COc1ccc(Cc2cnn(C)c2)nc1-c1cccc(OC(F)F)c1 | 11 | 137 | 1440 | – | – | – | – |
| COc1ccc(Cn2cnnn2)nc1-c1cccc(OC(F)F)c1 | 16 | 81 | 1260 | – | – | – | – |
| COc1ccc(Oc2cn[nH]c2)nc1-c1cccc(Cl)c1 | 306 | 14 | 4160 | – | – | – | – |
| COc1cccc(-c2nc(Cn3ccnc3)ccc2OC(F)F)c1 | 2.1 | 242 | 513 | – | – | – | – |
| COc1ccc(Cc2ccncc2)nc1-c1cccc([N+](=O)[O-])c1 | – | – | – | 1120 | – | – | – |
| COc1ccc(Cn2cnc(C(F)(F)F)n2)nc1-c1cccc(OC(F)F)c1 | 785 | – | > 10000 | – | – | – | – |
| COc1ccc(Oc2cn[nH]c2)nc1-c1cccc(C(F)(F)F)c1 | 3540 | 0.92 | 3240 | – | – | – | – |
| COc1cccc(-c2nc(Cc3cn[nH]c3)ccc2OC(F)F)c1 | 2.7 | 193 | 521 | – | – | – | – |
| COc1cccc(-c2nc(Oc3cn[nH]c3)ccc2OC(F)F)c1 | 281 | – | > 10000 | – | – | – | – |
| COc1cccc(-c2nc(Cc3cn[nH]c3)ccc2OC)c1 | 13 | 165 | 2130 | – | 1.11 log(nM) | – | – |
| COc1ccc(Cc2cn[nH]c2)nc1-c1ccc2nonc2c1 | 13 | 57 | 730 | – | – | – | – |
| COc1ccc(Cc2ccncc2)nc1-c1cccc(Cl)c1 | – | – | – | 720 | – | – | – |
| COc1ccc(Cc2cn[nH]c2)nc1-c1cccc(Cl)c1 | 6 | 154 | 923 | – | – | – | – |
| COc1cccc(-c2nc(Nc3cn[nH]c3)ccc2OC(F)F)c1 | 658 | – | > 10000 | – | – | – | – |
| COc1ccc(Nc2cn[nH]c2)nc1-c1cccc(OC(F)F)c1 | 188 | 13 | 2500 | – | – | – | – |
| COc1ccc(Cn2cccn2)nc1-c1cccc(Cl)c1 | 1150 | 8 | 9170 | – | – | – | – |
| FC(F)Oc1cccc(-c2nc(Cc3ccncc3)ccc2OCc2ccccc2)c1 | 610 | – | > 7760 | – | – | – | – |
| COc1cccc(-c2nc(C(=O)c3cn[nH]c3)ccc2OC(F)F)c1 | 873 | 2 | 1930 | – | – | – | – |
| COc1ccc(Cn2ccnc2)nc1-c1cccc(OC(F)F)c1 | 1.06 | 559 | 593 | – | – | – | – |
| COc1ccc(Cc2ccc(CCCO)cc2)nc1-c1cccc(OC(F)F)c1 | 16 | – | > 10000 | – | – | – | – |
| Fc1cccc(-c2nc(Nc3cn[nH]c3)ccc2OC(F)F)c1 | 136 | 13 | 1750 | – | – | – | – |

| SMILES | IC50 [1] [nM] | Ratio IC50 [2] | IC50 [3] [nM] | IC50 [4] [nM] | logIC50 [1] | Ratio IC50 (Homo sapiens) | IC50 [5] [nM] |
| --- | --- | --- | --- | --- | --- | --- | --- |
| O=[N+]([O-])c1cccc(-c2nc(Cc3cn[nH]c3)ccc2OC(F)F)c1 | 0.36 | 254 | 91 | – | – | – | – |
| COc1ccc(Nc2cn[nH]c2)nc1-c1cccc(F)c1 | 529 | 5 | 2530 | – | – | – | – |
| COc1ccc(Cc2cn[nH]c2)nc1-c1cccc(OC(F)F)c1 | 1.4 | 793 | 1070 | – | – | – | – |
| COc1cccc(-c2nc(Cc3cnn(C)c3)ccc2OC(F)F)c1 | 3.5 | 244 | 853 | – | – | – | – |
| COc1ccc(Oc2cn[nH]c2)nc1-c1cccc(OC(F)F)c1 | 1550 | – | > 10000 | – | – | – | – |
| COc1ccc(Cn2cncn2)nc1-c1cccc(OC(F)F)c1 | 15 | – | > 10000 | – | – | – | – |
| COc1ccc(Cc2ccc(CCO)cc2)nc1-c1cccc(OC(F)F)c1 | 4 | – | > 10000 | – | – | – | – |
| FC(F)Oc1ccc(Cn2ccnc2)nc1-c1cccc(OCc2ccccc2)c1 | 85 | 0.54 | 46 | – | – | – | – |
| Fc1ccc(Cc2cn[nH]c2)nc1-c1cccc(Cl)c1 | 744 | – | > 10000 | – | – | – | – |
| COc1cccc(-c2nc(Cc3ccc(CCCO)cc3)ccc2OC(F)F)c1 | 24 | – | > 10000 | – | – | – | – |
| O=[N+]([O-])c1cccc(-c2nc(Cn3ccnc3)ccc2OC(F)F)c1 | 0.3 | 270 | 81 | – | – | – | – |
| COc1ccc(Cn2cccn2)nc1-c1cccc(F)c1 | 5530 | – | > 10000 | – | – | – | – |
| COc1cccc(-c2nc(Cn3cnnn3)ccc2OC(F)F)c1 | 23 | 28 | 646 | – | – | – | – |
| FC(F)Oc1cccc(-c2nc(Cn3ccnc3)ccc2OCc2ccccc2)c1 | 174 | – | > 10000 | – | – | – | – |
| COc1cccc(-c2nc(Cc3ccc(CCO)cc3)ccc2OC(F)F)c1 | 6.9 | 581 | 4000 | – | – | – | – |
| COc1cccc(-c2nc(Cc3ccncc3)ccc2OC(F)F)c1 | 3.9 | 159 | 621 | – | – | – | – |
| COc1cccc(-c2nc(Cn3cncn3)ccc2OC(F)F)c1 | 42 | – | > 10000 | – | – | – | – |
| COc1ccc(Cn2ncnn2)nc1-c1cccc(OC(F)F)c1 | 21 | – | > 10000 | – | – | – | – |
| COc1cccc(-c2nc(Cn3cnc(C(F)(F)F)n3)ccc2OC(F)F)c1 | 743 | – | > 10000 | – | – | – | – |
| COc1ccc(Nc2cn[nH]c2)nc1-c1cccc(Cl)c1 | 468 | 7 | 3160 | – | – | – | – |
| Fc1cccc(-c2nc(Oc3cn[nH]c3)ccc2OC(F)F)c1 | 70 | 45 | 3110 | – | – | – | – |

| SMILES | IC50 [1] [nM] | Ratio IC50 [2] | IC50 [3] [nM] | IC50 [4] [nM] | logIC50 [1] | Ratio IC50 (Homo sapiens) | IC50 [5] [nM] |
| --- | --- | --- | --- | --- | --- | --- | --- |
| Fc1cccc(-c2nc(Cn3ccnc3)ccc2OC(F)F)c1 | 3.7 | 54 | 198 | – | 0.57 log(nM) | – | – |
| FC(F)Oc1ccc(Cc2ccncc2)nc1-c1cccc(OCc2ccccc2)c1 | 171 | 0.84 | 143 | – | – | – | – |
| COc1ccc(Cc2cn[nH]c2)nc1-c1cccc(C(F)(F)F)c1 | 186 | 42 | 7850 | – | – | – | – |
| COc1ccc(Cn2cccn2)nc1-c1cccc(C(F)(F)F)c1 | > 10000 | – | > 10000 | – | – | – | – |
| COc1cccc(-c2nc(Cn3cccn3)ccc2OC(F)F)c1 | 281 | 4 | 1060 | – | – | – | – |
| Fc1cccc(-c2nc(Cc3cn[nH]c3)ccc2OC(F)F)c1 | 7.6 | 141 | 1070 | – | – | – | – |
| COc1cccc(-c2nc(Cc3cncnc3)ccc2OC(F)F)c1 | 10.2 | 116 | 1190 | – | – | – | – |
| COc1cccc(-c2nc(COc3cn[nH]c3)ccc2OC(F)F)c1 | 372 | – | > 10000 | – | – | – | – |
| COc1ccc(Cc2ccncc2)nc1-c1cccc(OC(F)F)c1 | 1.8 | 364 | 665 | – | 0.26 log(nM) | – | – |
| FC(F)Oc1cccc(-c2nc(Cc3cn[nH]c3)ccc2OCc2ccccc2)c1 | 164 | – | > 10000 | – | – | – | – |
| FC(F)Oc1ccc(Cc2cn[nH]c2)nc1-c1cccc(OCc2ccccc2)c1 | 446 | 0.61 | 274 | – | – | – | – |
| COc1ccc(Cc2cn[nH]c2)nc1-c1cccc(F)c1 | 23.8 | 42 | 995 | – | – | – | – |
| COc1ccc(Nc2cn[nH]c2)nc1-c1cccc(C(F)(F)F)c1 | 4310 | – | > 10000 | – | – | – | – |
| COc1ccc(Cc2cn[nH]c2)nc1-c1cccc([N+](=O)[O-])c1 | – | – | – | 280 | – | – | – |
| COc1ccc(Cc2cnn(C)c2)nc1-c1cccc(Cl)c1 | – | – | – | 858 | – | 1670 | 0.5 |
| COc1ccc(Cc2cn[nH]c2)nc1-c1cccc(OC(F)(F)F)c1 | 46 | 162 | 7440 | – | – | – | – |
| COc1cccc(-c2nc(CNc3cn[nH]c3)ccc2OC(F)F)c1 | 530 | 4 | 2270 | – | – | – | – |
| COc1cccc(-c2nc(Cn3ncnn3)ccc2OC(F)F)c1 | 17 | – | > 10000 | – | – | – | – |
| COc1cccc(-c2nc(Cc3cccnc3)ccc2OC(F)F)c1 | 12.3 | 62 | 764 | – | – | – | – |
| COc1ccc(Oc2cn[nH]c2)nc1-c1cccc(F)c1 | 836 | 5 | 4540 | – | – | – | – |
